{"source": "ChEMBL document CHEMBL4002604", "about": "“Evaluation of biological properties of 3,3',4,4'-benzophenonetetracarboxylic dianhydride derivatives and their ability to inhibit hexokinase activity” (2017)", "key": {"P19 [1]": {"test_system": "P19", "experiment": "Cytotoxicity against undifferentiated mouse P19 cells assessed as metabolic activity at 1 to 100 uM after 24 hrs by resazurin assay relative to control", "format": "functional", "how_it_was_run": "(§1)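 Metabolic activity by resazurin reduction in undifferentiated (P19SCs) or differentiated (P19dCs) P19 cells. Exposure to 1, 10 or 100 µM for 24, 48 or 72 h. Read-out relative to untreated control. Significance vs control at p<0.05.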"}, "P19 [2]": {"test_system": "P19", "experiment": "Cytotoxicity against differentiated mouse P19 cells assessed as metabolic activity at 1 to 100 uM after 72 hrs by resazurin assay relative to control", "format": "functional", "how_it_was_run": "as §1"}, "P19 [3]": {"test_system": "P19", "experiment": "Cytotoxicity against undifferentiated mouse P19 cells assessed as mitochondrial membrane potential at 1 uM after 72 hrs by TMRF dye based fluorescence assay relative to control", "format": "functional", "how_it_was_run": "(§2)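 Undifferentiated (P19SCs) or differentiated (P19dCs) P19 cells incubated 24 or 72 h with 1 or 100 µM. Mitochondrial membrane potential and mitochondrial superoxide levels measured and expressed relative to untreated control. Means ± SD from 4 independent measurements, at least 4 repeats each. Significance at p<0.05.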"}, "P19 [4]": {"test_system": "P19", "experiment": "Cytotoxicity against undifferentiated mouse P19 cells assessed as mitochondrial membrane potential at 100 uM after 72 hrs by TMRF dye based fluorescence assay relative to control", "format": "functional", "how_it_was_run": "as §2"}, "P19 [5]": {"test_system": "P19", "experiment": "Cytotoxicity against undifferentiated mouse P19 cells assessed as mitochondrial superoxide anion level at 100 uM after 72 hrs by MitoSox dye based fluorescence assay relative to control", "format": "functional", "how_it_was_run": "as §2"}, "P19 [6]": {"test_system": "P19", "experiment": "Cytotoxicity against differentiated mouse P19 cells assessed as mitochondrial membrane potential at 1 uM after 72 hrs by TMRF dye based fluorescence assay relative to control", "format": "functional", "how_it_was_run": "as §2"}, "P19 [7]": {"test_system": "P19", "experiment": "Cytotoxicity against differentiated mouse P19 cells assessed as mitochondrial membrane potential at 100 uM after 72 hrs by TMRF dye based fluorescence assay relative to control", "format": "functional", "how_it_was_run": "as §2"}, "P19 [8]": {"test_system": "P19", "experiment": "Cytotoxicity against differentiated mouse P19 cells assessed as mitochondrial superoxide anion level at 1 uM after 24 hrs by MitoSox dye based fluorescence assay relative to control", "format": "functional", "how_it_was_run": "as §2"}, "[9]": {"biological_target": "T1, Hexokinase-2 (Mus musculus) (UniProt O08528)", "T1 sequence (whole entry)": "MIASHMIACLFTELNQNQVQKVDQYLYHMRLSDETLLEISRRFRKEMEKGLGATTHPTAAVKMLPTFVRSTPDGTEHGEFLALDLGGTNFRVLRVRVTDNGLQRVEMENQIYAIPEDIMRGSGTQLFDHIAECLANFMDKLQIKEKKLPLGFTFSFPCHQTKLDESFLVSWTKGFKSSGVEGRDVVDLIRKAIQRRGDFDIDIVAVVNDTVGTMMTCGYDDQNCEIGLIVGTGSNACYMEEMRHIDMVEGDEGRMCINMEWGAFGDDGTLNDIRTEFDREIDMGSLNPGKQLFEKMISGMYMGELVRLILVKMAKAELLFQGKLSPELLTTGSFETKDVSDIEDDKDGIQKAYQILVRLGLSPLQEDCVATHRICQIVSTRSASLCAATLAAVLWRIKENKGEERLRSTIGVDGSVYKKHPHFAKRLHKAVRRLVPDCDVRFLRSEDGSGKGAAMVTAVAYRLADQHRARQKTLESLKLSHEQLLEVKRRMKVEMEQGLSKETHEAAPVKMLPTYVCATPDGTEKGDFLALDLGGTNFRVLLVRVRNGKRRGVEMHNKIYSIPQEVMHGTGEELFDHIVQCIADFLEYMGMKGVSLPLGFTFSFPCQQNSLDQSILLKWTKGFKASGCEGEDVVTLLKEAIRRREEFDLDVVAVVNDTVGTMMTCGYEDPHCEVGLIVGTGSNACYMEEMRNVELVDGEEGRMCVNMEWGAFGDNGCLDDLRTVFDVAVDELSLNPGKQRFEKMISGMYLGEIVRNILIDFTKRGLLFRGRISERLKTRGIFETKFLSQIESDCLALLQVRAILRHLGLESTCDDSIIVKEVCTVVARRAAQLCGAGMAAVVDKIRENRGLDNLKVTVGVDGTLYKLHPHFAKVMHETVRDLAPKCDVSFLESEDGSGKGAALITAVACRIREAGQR", "experiment": "Inhibition of HK2 isolated from mouse undifferentiated P19 cell lysates using [U-14C]-labeled glucose as substrate in presence of ATP and NADP by G6PD enzyme coupled spectrophotometric assay", "details": "in the assay text read “glucose” for “[U-14C]-labeled glucose”", "how_it_was_run": "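Coupled hexokinase assay at 340 nm following G6P-dependent NADP→NADPH conversion. Enzyme source is freshly prepared, centrifuged undifferentiated P19 lysate supernatant or recombinant human HKII. Buffer: 100 mM Tris-HCl pH 8.0, 0.5 mM EDTA, 10 mM MgCl2, 2 mM glucose, 0.1 mM NADP, 0.1 U/ml G6PD. Preincubated 10 min at 37°C; reaction started with 10 mM ATP. Means ± SD, 4 experiments, at least 4 repeats each.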"}, "[10]": {"biological_target": "T1, Hexokinase-2 (Mus musculus)", "experiment": "Potency index, ratio of compound effect to 2-DG effect for inhibition of HK2 in mouse undifferentiated P19 cells"}}, "data": [{"smiles": "O=C(c1ccc2c(c1)C(=O)N(c1cccc(O)c1)C2=O)c1ccc2c(c1)C(=O)N(c1cccc(O)c1)C2=O", "values": [{"measurement": "Activity", "setting": "P19 [1]", "result": 102.6, "unit": "%"}, {"measurement": "Activity", "setting": "P19 [2]", "result": 91.5, "unit": "%"}, {"measurement": "Activity", "setting": "P19 [3]", "result": 110.4, "unit": "%"}, {"measurement": "Activity", "setting": "P19 [4]", "result": 131.1, "unit": "%"}, {"measurement": "Activity", "setting": "P19 [5]", "result": 108.3, "unit": "%"}, {"measurement": "Activity", "setting": "P19 [6]", "result": 87.8, "unit": "%"}, {"measurement": "Activity", "setting": "P19 [7]", "result": 50.9, "unit": "%"}, {"measurement": "Activity", "setting": "P19 [8]", "result": 112.2, "unit": "%"}, {"measurement": "inhibition", "setting": "[9]", "result": "Dose-dependent effect"}, {"measurement": "Ratio", "setting": "[10]", "result": "> 500"}]}]}
